These results are taken from PubChem BioAssay.

Active and inactive are the calls of the source.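 Rule for the calls, unless noted: active = fluorescence slope after compound addition differing from the mean of all screened samples at 99.7% confidence, in either direction; inactive = the rest.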

Assay [1] is described as follows: inhibitors of TNFa-induced NFkB p65 translocation, primary screen, imaging, HUVEC, MLSMR starter and 10KST1 sets (AID 438;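 active = inhibition above 20% together with a positive visual image hit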;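 note: compound added about 3h40 before a 20 min TNFalpha stimulation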;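 for inhibition: signal is the nuclear over cytoplasmic p65 intensity ratio per well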). The conditions noted are these: HUVEC TNFa-induced p65 nuclear translocation; cell count: measured here: nuclei count (cytotoxicity indicator), at 2.08 µM; inhibition: at 2 µM, stronger effect = higher value, 0% TNFa-plus-vehicle, 100% no-TNFa wells.
Assay [2] is described as follows: endothelial E-selectin expression blockers – imaging, HUVEC, immunofluorescence, MLSMR starter and 10KST1 sets, primary screen (AID 487;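 active = visually confirmed hit in the image check and inhibition above 20%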;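 for inhibition: signal is fraction of cell area covered by stained E-selectin grains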;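 for nuclei count: 100% = median nuclei count of all wells on the same plate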). The conditions noted are these: HUVEC TNFalpha-induced E-selectin immunofluorescence imaging, at 2 µM; inhibition: stronger effect = higher value; nuclei count: measured here: cell number, toxicity.
Assay [3] is described as follows: Primary imaging screen for DUSP6 inhibitors that restore phospho-Erk in transfected HeLa cells, chemical complementation (AID 609;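 active = compounds giving at least 50% inhibition in the cell-based MKP-3 phosphatase rescue imaging test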;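 for inhibition: phospho-Erk level distribution per well compared with pooled transfected vehicle control wells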). The conditions noted are these: HeLa MKP-3 transfected, phospho-Erk imaging KS statistic, at 10 µM, cells stimulated with TPA for 15 min.
The target in assay [4] is Dual specificity protein phosphatase 6 (Homo sapiens) (UniProt Q16828). The description is as above. The conditions noted are these: HeLa MKP-3 transfected, phospho-Erk imaging KS statistic; at 10 µM; stronger effect = higher value; cells stimulated with TPA for 15 min.
For assay [5], the target named is Voltage-gated potassium channel subunit beta-2 (Rattus norvegicus) (UniProt P62483). Description: inhibitors of rat Kvbeta2 reductase activity – biochemical, NADPH fluorescence, primary screen (AID 622;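 active = fluorescence slope higher than the sample average by over 3 SD, cut at about -0.22 in these data, passing the limit was not always enough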;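 note: slope of raw intensity against log time taken from 70 to 1610 s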). To be noted: recombinant KvBeta, 4-cyanobenzaldehyde reduction, at 10 µM, stronger effect = higher value.
For assay [6] the target is unchanged. In words: enhancers of rat Kvbeta2 NADPH turnover – biochemical, NADPH fluorescence, primary screen (AID 623;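 active = NADPH fluorescence slope more negative than the mean of all samples by about 3 SD, 99.7% confidence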;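 note: fluorescence intensity change per second fitted from 20 to 320 s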). The conditions noted are these: Recombinant KvBeta, NADPH fluorescence decrease slope, 10 min; at 10 µM; stronger effect = lower value.
For assay [7], the target named is Alpha-2C adrenergic receptor (Homo sapiens) (UniProt P18825). In words: compounds altering alpha2C-coupled GIRK flux – cell-based, HEK293 alpha2C/GIRK1/2, thallium flux, primary screen (AID 624).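 Note: slope of fluorescence ratio to pre-addition baseline per second over 15 to 24 s.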 To be noted: thallium flux BTC fluorescence, at 10 µM, actives lie on both sides.
Assay [8] can be described thus: inhibitors of larval lipid processing in zebrafish, primary screen, whole organism, PED6 fluorescence, gall bladder and intestine (AID 686;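 active = a full or partial loss of lipid-probe fluorescence in the fish gall bladder, intestine or both, judged by eye; inactive = no fluorescence loss, or compound toxic to the fish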;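 note: larvae 5 to 7 days old with five fish per well; signal comes from phospholipase A2 cleavage of quenched PED6 carried via bile; overnight exposure to compound and PED6 before scoring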). To be noted: Zebrafish larvae PED6 lipid processing, fluorescence scoring; screened at 20 µM (by protocol). The essentials:
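Doses: 20 µM single dose. Test system: live zebrafish larvae aged 5-7 days, whole organism. Quantity: five larvae per well. Measured by: By-eye fluorescence microscopy. Reagent: ingested quenched lipid PED6 at 100 nM. Read-out: visual per-well fluorescence inhibition score. Times: overnight exposure of larvae to compound plus PED6.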

Assay [9] is described as follows: loss of swimming-algae plug formation – whole organism, Chlamydomonas reinhardtii, WT vs cilia-less mutant, absorbance, 96-well, primary screen (AID 463189;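 active = inhibition at or above 50% relative to wild type and mutant plate controls; inactive = inhibition below 50%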;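 note: 0% = wild type cc124 cells in DMSO and 100% = ciliumless bld1 mutant cells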). The conditions noted are these: Chlamydomonas reinhardtii gravitaxis, OD600 absorbance, 2 days; at 10 µM; stronger effect = higher value.
The mark [10] stands for this setting: measured here: cell density z-score.
The mark [11] stands for this setting: measured here: nuclear c-Myc green intensity z-score.
Setting [12] is: measured here: nuclear pErk red intensity z-score, stronger effect = higher value.

Chain of Alpha-2C adrenergic receptor (Homo sapiens) (P18825 whole entry, looked up): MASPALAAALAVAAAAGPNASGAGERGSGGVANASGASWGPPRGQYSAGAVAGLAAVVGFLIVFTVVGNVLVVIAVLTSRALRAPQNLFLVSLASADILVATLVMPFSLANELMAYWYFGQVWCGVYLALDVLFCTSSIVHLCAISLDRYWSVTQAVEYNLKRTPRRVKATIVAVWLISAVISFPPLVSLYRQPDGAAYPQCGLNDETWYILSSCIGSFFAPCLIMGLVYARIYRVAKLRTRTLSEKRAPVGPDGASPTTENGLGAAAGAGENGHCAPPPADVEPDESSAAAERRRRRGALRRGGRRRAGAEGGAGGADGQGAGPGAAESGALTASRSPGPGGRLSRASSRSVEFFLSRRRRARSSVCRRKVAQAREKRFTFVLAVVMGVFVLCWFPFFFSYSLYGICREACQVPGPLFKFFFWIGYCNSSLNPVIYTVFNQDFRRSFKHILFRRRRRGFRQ
Chain of Dual specificity protein phosphatase 6 (Homo sapiens) (Q16828 whole entry, looked up): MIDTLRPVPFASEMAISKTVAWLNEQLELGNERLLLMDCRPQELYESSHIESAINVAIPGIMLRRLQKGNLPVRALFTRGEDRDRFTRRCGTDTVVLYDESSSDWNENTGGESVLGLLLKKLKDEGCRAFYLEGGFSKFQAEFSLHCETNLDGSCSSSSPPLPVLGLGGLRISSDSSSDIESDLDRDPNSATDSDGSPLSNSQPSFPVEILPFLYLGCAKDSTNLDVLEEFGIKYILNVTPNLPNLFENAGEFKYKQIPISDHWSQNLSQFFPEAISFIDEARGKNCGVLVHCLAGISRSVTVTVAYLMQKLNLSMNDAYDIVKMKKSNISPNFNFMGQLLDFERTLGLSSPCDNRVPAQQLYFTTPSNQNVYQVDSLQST
Chain of Voltage-gated potassium channel subunit beta-2 (Rattus norvegicus) (P62483 whole entry, looked up): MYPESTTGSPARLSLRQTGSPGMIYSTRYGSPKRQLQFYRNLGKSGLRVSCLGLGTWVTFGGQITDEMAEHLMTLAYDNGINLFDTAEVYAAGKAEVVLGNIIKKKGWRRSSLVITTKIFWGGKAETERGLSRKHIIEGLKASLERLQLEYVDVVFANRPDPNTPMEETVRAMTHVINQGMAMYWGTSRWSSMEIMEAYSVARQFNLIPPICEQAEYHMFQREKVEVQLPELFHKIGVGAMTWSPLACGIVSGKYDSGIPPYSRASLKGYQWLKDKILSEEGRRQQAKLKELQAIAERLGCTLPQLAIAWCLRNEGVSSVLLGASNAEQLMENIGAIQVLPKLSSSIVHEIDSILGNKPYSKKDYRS

As to `Clc1cccc(-c2nn3c(COc4ccccc4)nnc3s2)c1`, the cell count in assay [1] worked out at 559. The inhibition is -2.3% (inactive) in assay [1], -53% (inactive) in assay [2], -9.66% (inactive) in [4] and -2.6% (inactive) in assay [9]. In assay [2], this molecule showed a nuclei count of 139%. Further, the z-score in assay [3] (setting [10]) is 0.34; in assay [3] (setting [11]) it was 0.334; in assay [3] (setting [12]) it was -0.356. Also, the fluorescence slope in [5] is -0.412 (inactive). Further, the NADPH fluorescence slope in [6] was -0.000153 (inactive). Also, the slope in [7] was 0.00768 (inactive). Further, the molecule was called inactive in [8].
For `O=C(O)CCSc1ccc2ccccc2n1`, in [1], the cell count was determined as 502. The inhibition in [1] was 0.3% (inactive); in assay [2], -157% (inactive); in assay [4] it was 15.8% (inactive); in assay [9] it was 9.45% (inactive). Further, the nuclei count in assay [2] is 135%. Also, the z-score is 1.96 in assay [3] (setting [10]), -1.24 in assay [3] (setting [11]) and -0.378 in assay [3] (setting [12]). For the same molecule, the fluorescence slope in [5] was -0.49 (inactive). Moreover, the NADPH fluorescence slope in assay [6] was -7.2e-05 (inactive). Besides, the slope in assay [7] was 0.00505 (inactive). The result in assay [8] was inactive.
As for `CCOC(=O)c1sc(-n2[nH]c(C)cc2=O)nc1C`, the cell count in assay [1] amounted to 452. Besides, the inhibition in [1] is -2.2% (inactive); in assay [2], -23% (inactive); in assay [4] it was -10.1% (inactive); in assay [9] it was -4.12% (inactive). In addition, in assay [2], the nuclei count was determined as 170%. For the same molecule, the z-score is 1.1 in assay [3] (setting [10]), -0.753 in assay [3] (setting [11]) and 0.507 in [3] (setting [12]). The fluorescence slope in assay [5] was -0.398 (inactive). Besides, the NADPH fluorescence slope in [6] was -7e-05 (inactive). For the same molecule, in [7], the slope is 0.00502 (inactive). The molecule was classed as inactive in assay [8].
Take `CCC(C)Nc1nc(-c2cccc(OC)c2O)nc2ccccc12` (stereo unspecified): the cell count in assay [1] was found to be 570. Further, the inhibition in assay [1] was 3.5% (inactive); in [2] it was -68.3% (inactive); in assay [4], 1.6e-07% (inactive); in assay [9], 65.6% (active). Besides, the nuclei count in assay [2] was found to be 152%. Besides, the z-score in assay [3] (setting [10]) was -0.862; in assay [3] (setting [11]) it was -0.242; in [3] (setting [12]), 1.22. Besides, the fluorescence slope in assay [5] was -0.394 (inactive). Besides, in [6], the NADPH fluorescence slope was -5e-05 (inactive). The slope in [7] was 0.00426 (inactive). In addition, the outcome in [8] was inactive.
Consider `C=CCn1c(SCc2c(F)c(F)c(F)c(F)c2F)nc(O)cc1=O`, for which the cell count in assay [1] came out at 615. Also, the inhibition in assay [1] is -1.1% (inactive); in assay [2] it was -11.1% (inactive); in assay [4] it was 7.83% (inactive); in assay [9], 8.12% (inactive). Besides, in [2], the nuclei count was 149%. For the same molecule, the z-score in assay [3] (setting [10]) was 1.68; in [3] (setting [11]), -0.511; in assay [3] (setting [12]) it was 0.131. In addition, the fluorescence slope in assay [5] is -0.502 (inactive). For the same molecule, the NADPH fluorescence slope in assay [6] was -0.00012 (inactive). In assay [7], the slope was 0.00491 (inactive). For the same molecule, in assay [8], the outcome was inactive.
As to `CCOP(=O)(c1ccccc1)C1(C#N)CCCC1` (stereo unspecified), the cell count in assay [1] stood at 492. Besides, the inhibition was -9.6% (inactive) in assay [1], -215% (inactive) in assay [2], -3.98% (inactive) in [4] and 4.97% (inactive) in assay [9]. The same molecule came in with a nuclei count in assay [2] of 150%. Moreover, the values for the z-score in assay [3] (setting [10]), in assay [3] (setting [11]) and in [3] (setting [12]) were -1.11, -1.86 and 0.943, respectively. In addition, the fluorescence slope in [5] was -0.513 (inactive). The NADPH fluorescence slope in assay [6] was -0.000169 (inactive). Further, in assay [7], the slope was 0.00467 (inactive). In addition, the outcome in [8] is “inactive; toxic”.
Regarding `CC1(C)NC(=O)N(CC(O)Cn2nnc3ccccc32)C1=O` (stereo unspecified), the cell count in assay [1] came to 372. The inhibition in assay [1] was 3.9% (inactive); in assay [2], -188% (inactive); in [4], -7.28% (inactive); in [9] it was 6.41% (inactive). In [2], this molecule displayed a nuclei count of 122%. Moreover, the z-score in assay [3] (setting [10]) came to 0.214; in assay [3] (setting [11]) it was 0.212; in [3] (setting [12]), 2.03. Moreover, in assay [5], the fluorescence slope was -0.357 (inactive). Moreover, in assay [6], the NADPH fluorescence slope was 2.5e-05 (inactive). Also, the slope in [7] was 0.0051 (inactive). Besides, in assay [8], the molecule was called inactive.
